Source: PubChem
An excerpt weighted towards active compounds, which were near 2.9% of everything screened.
DENV2 CPE rescue = inhibitors of DENV2 cytopathic effect, primary screen, cell-based, plate reader, single concentration. DENV2-infected cells, cytopathic effect rescue. CPE inhibition, % at 9.99 µM. 350,000 compounds, 1.7% hits; in the data active means CPE inhibition above about 20%, passing the limit was not always enough; tested in BHK-21 cells;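 further: 0% = median of neutral control wells and 100% = median of positive control wells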
S100A4 inh HTS = inhibitors of S100A4-myosin IIA peptide binding, primary screen, biochemical, fluorescence polarization, TAMRA-MyoIIA peptide; inhibition, % at 10.7 µM; Protein S100-A4 (Homo sapiens), P26447; 360,000 compounds, 0.14% hits;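 active means mean inhibition of at least 70% across replicates, with every replicate also reaching that level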
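System – human S100A4 monomer protein, biochemical binding assay · Buffer or medium – Calcium-containing HEPES buffer, pH 7.2 · Timing – 5 min between mix addition and reading · Also added – TAMRA-labelled myosin IIA heavy-chain peptide probe, 5 nM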
CAL PDZ FP-1 = untagged CAL PDZ binding inhibitors, primary screen, biochemical, fluorescence polarization, HTS | Golgi-associated PDZ and coiled-coil motif-containing protein (Homo sapiens), Q9HD26 | purified CAL PDZ, TMR-peptide fluorescence polarization, 1 h | inhibition, % at 24.9 µM | 300,000 compounds, 0.92% hits;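 active means mean inhibition of at least 30% with at least half of replicates also reaching 30%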;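 further: 0% = DMSO neutral control and 100% = excess unlabeled competitor peptide PRC23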
SIRT5 block = SIRT5 desuccinylase inhibitors, primary screen, biochemical, fluorescence imaging, single point, set 5 | 330,000 compounds, 1.1% hits | Purified SirT5, succinyl-peptide AMC, trypsin-coupled fluorescence | inhibition, % at 15 µM | AID 652115, 2013; in the data active means inhibition above about 15%
ERAP1 HTS inh = human ERAP1 aminopeptidase inhibitors, primary screen, biochemical, single point, plate reader. 340,000 compounds, 0.15% hits. inhibition, % at 10.7 µM. recombinant ERAP1, Leu-AMC fluorescence, 60 min. Endoplasmic reticulum aminopeptidase 1 (Homo sapiens), Q9NZ08;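 active means mean replicate inhibition of at least 30%, or all replicates individually reaching that 30% level; inactive means mean below 30% and not every replicate reaching it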;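 further: 0% = neutral control wells and 100% = L-leucinethiol positive control wells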
CAL PDZ FP-2 = CAL PDZ peptide-binding inhibitors, primary screen, biochemical, fluorescence polarization, Cer-tagged CAL PDZ, HTS | Golgi-associated PDZ and coiled-coil motif-containing protein (Homo sapiens), Q9HD26 | purified CAL PDZ, TMR-peptide fluorescence polarization, 1 h | inhibition, % at 20 µM | 330,000 compounds, 0.02% hits;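 active means highest replicate inhibition of at least 40%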;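 further: plate controls were DMSO neutral control wells for no effect and unlabeled competitor peptide control wells for full effect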
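Test system: purified CerCALP PDZ construct; Compound dosing: one concentration, 20 µM compound; Also added: TMR-labelled reporter peptide T*-PRC34 bound in PDZ groove; Read-out: inhibition from polarization loss; Controls: unlabelled peptide and DMSO controls; Signal: FP readout, S and P plane fluorescence; Incubation: 1 h at RT.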
* = called active by the depositor.

`CCC(=O)N(C)C[C@H]1Oc2cc(C#Cc3ccncc3)ccc2S(=O)(=O)N([C@@H](C)CO)C[C@H]1C` gave DENV2 CPE rescue 0, S100A4 inh HTS -12, SIRT5 block 7 and ERAP1 HTS inh 0.
O=C(C[C@@H]1CC[C@@H]2[C@H](COC[C@H](O)CN2Cc2ccc3c(c2)OCO3)O1)N1CCOCC1 was read as DENV2 CPE rescue -7, S100A4 inh HTS -4, SIRT5 block -3 and ERAP1 HTS inh -2.
`CC(=O)OC(=C(OC(C)=O)c1ccccc1)c1ccccc1` gave DENV2 CPE rescue 7, S100A4 inh HTS -4, CAL PDZ FP-1 -1, ERAP1 HTS inh 3 and CAL PDZ FP-2 -1.
Screening C[C@@H]1CN([C@@H](C)CO)S(=O)(=O)c2ccc(Br)cc2O[C@H]1CN(C)C(=O)CN(C)C returned DENV2 CPE rescue 18, S100A4 inh HTS 1, SIRT5 block 1 and ERAP1 HTS inh -2.
Screening CCCC[C@@H]1CNC(=O)C(=O)N1CCCCC1CCCCC1 returned DENV2 CPE rescue 42*, S100A4 inh HTS -18 and ERAP1 HTS inh 6.
For CO[C@H]1CN(C)C(=O)c2ccc(NS(=O)(=O)CC(F)(F)F)cc2OC[C@H](C)N(C)C[C@@H]1C the results were DENV2 CPE rescue -4, S100A4 inh HTS -2, SIRT5 block 25* and ERAP1 HTS inh 3.
COCC(=O)Nc1ccc2c(c1)OC[C@@H](C)N(C(=O)Cc1cccnc1)C[C@H](C)[C@@H](OC)CN(C)C2=O was read as DENV2 CPE rescue 49*, S100A4 inh HTS -8, SIRT5 block 9 and ERAP1 HTS inh 2.
`CCCC#Cc1cnc2c(c1)C(=O)N([C@@H](C)CO)C[C@@H](C)[C@H](CN(C)C(=O)NCCC)O2` gave DENV2 CPE rescue 4, S100A4 inh HTS -2, SIRT5 block -2 and ERAP1 HTS inh -1.
COc1ccccc1-c1ccc([C@H]2[C@@H](CO)N(C(C)=O)[C@@H]2CN(C)C(C)=O)cc1 was read as DENV2 CPE rescue 0, S100A4 inh HTS 4, SIRT5 block -1 and ERAP1 HTS inh 1.
Screening CC(C)NC(=O)Nc1ccc2c(c1)C(=O)N([C@@H](C)CO)C[C@@H](C)[C@H](CN(C)Cc1ccc(C(F)(F)F)cc1)OCCCC[C@@H](C)O2 returned DENV2 CPE rescue 11, S100A4 inh HTS 3, SIRT5 block 17* and ERAP1 HTS inh 0.
`O=C(c1ccc2c(c1)OCO2)N1CC2(C1)[C@@H](c1ccccc1)[C@@H](CO)N2C(=O)C1CC1` gave DENV2 CPE rescue -6, S100A4 inh HTS 1, SIRT5 block -2 and ERAP1 HTS inh -2.
Screening COc1ccccc1C(CC(=O)c1ccccc1)C(=O)c1ccccc1 (centres undefined) returned DENV2 CPE rescue 2, S100A4 inh HTS 0 and SIRT5 block 17*.
Screening COCC#Cc1ccc([C@H]2[C@@H](CO)N3CCCCN(Cc4cccnc4)C[C@@H]23)cc1 returned DENV2 CPE rescue 57*, S100A4 inh HTS -19, SIRT5 block -3 and ERAP1 HTS inh -2.
`CCCC#Cc1ccc2c(c1)O[C@@H](CN(C)C(=O)c1ccccc1F)[C@H](C)CN([C@@H](C)CO)S2(=O)=O` gave DENV2 CPE rescue -16, S100A4 inh HTS 1, SIRT5 block 14 and ERAP1 HTS inh -4.
Screening CC(C)(C)NC(=O)CSc1nnc(-c2ccncc2)n1Cc1ccccc1 returned CAL PDZ FP-1 -6 and CAL PDZ FP-2 -1.
`CCOc1cc(CNCCN2CCOCC2)ccc1OCc1ccccc1Cl` gave DENV2 CPE rescue 29*, S100A4 inh HTS -3, CAL PDZ FP-1 -1, SIRT5 block -1, ERAP1 HTS inh 0 and CAL PDZ FP-2 -3.
`CC(C)(C)C(=O)O/N=C(\N)Cc1ccc(-c2csnn2)cc1` gave DENV2 CPE rescue 18, S100A4 inh HTS 3, CAL PDZ FP-1 61*, SIRT5 block -2, ERAP1 HTS inh -8 and CAL PDZ FP-2 -1.
Screening O=C(C1CCN(S(=O)(=O)c2cnc[nH]2)CC1)N1CCN(c2ccc([N+](=O)[O-])cc2)CC1 returned DENV2 CPE rescue -5, S100A4 inh HTS 0, CAL PDZ FP-1 49*, SIRT5 block -2, ERAP1 HTS inh 7 and CAL PDZ FP-2 -1.
For CCC(=O)N1CCCCN2[C@H](C1)[C@@H](c1ccc(C#Cc3cccnc3)cc1)[C@@H]2CO the results were DENV2 CPE rescue 24*, S100A4 inh HTS 46, SIRT5 block 15 and ERAP1 HTS inh 1.
For COCC(=O)Nc1ccc2c(c1)C(=O)N(C)C[C@H](OC)[C@@H](C)CN(Cc1cncnc1)[C@H](C)CO2 the results were DENV2 CPE rescue 10, S100A4 inh HTS 10, SIRT5 block -3 and ERAP1 HTS inh 2.
Screening CNCCCC1c2ccccc2C=Cc2ccccc21 returned DENV2 CPE rescue 26*, S100A4 inh HTS 3, CAL PDZ FP-1 -7, SIRT5 block -6, ERAP1 HTS inh -1 and CAL PDZ FP-2 -1.
For Cc1noc(C)c1S(=O)(=O)Nc1ccc2c(c1)C(=O)N([C@@H](C)CO)C[C@@H](C)[C@@H](CN(C)S(=O)(=O)c1cn(C)cn1)OCCCC[C@H](C)O2 the results were DENV2 CPE rescue -3, S100A4 inh HTS -11, SIRT5 block -2 and ERAP1 HTS inh -3.
Screening COc1ccc(-c2ccc([C@H]3[C@H](CO)N4CCCCN(C(=O)c5ccc(F)cc5)C[C@@H]34)cc2)cc1 returned S100A4 inh HTS 2, SIRT5 block 3 and ERAP1 HTS inh -1.
O=C(Nc1ccccc1C(=O)O)c1ccc2c(c1)C(=O)N(c1cccc([N+](=O)[O-])c1)C2=O was read as DENV2 CPE rescue -3, S100A4 inh HTS -5, CAL PDZ FP-1 -8, SIRT5 block 18* and ERAP1 HTS inh 1.
For NC(=O)CC(NC(=O)c1cccc(Br)c1)c1ccc(NC2CCN(Cc3ccccc3)CC2)c([N+](=O)[O-])c1 (centres undefined) the results were DENV2 CPE rescue 70*, S100A4 inh HTS -3, CAL PDZ FP-1 -2 and CAL PDZ FP-2 0.
`CO[C@H]1CC[C@@H]2CCOc3c(C#N)cccc3C(=O)N(C)C[C@H](C)C(=O)N(C)C[C@@H]1O2` gave DENV2 CPE rescue -1, S100A4 inh HTS 3, SIRT5 block 20* and ERAP1 HTS inh 3.
